This passage reports IC50 results from ChEMBL document CHEMBL1773068, “Drug to genome to drug: discovery of new antiplasmodial compounds” (J Med Chem, 2011).

Each structure is given as a SMILES string. A value given as a limit tells only on which side of the number the result lay.

The test system of one experiment is Plasmodium falciparum. As to the kind of experiment: Antiplasmodial activity against chloroquine-susceptible Plasmodium falciparum GHA strain infected in human erythrocytes after 72 hrs by spectrophotometry. Format: functional, organism-based. Conditions: read-out: IC50. In short, it runs like this: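 P. falciparum cultured in human A+ erythrocytes in RPMI-1640 with 10% human serum, 37 °C, low oxygen (3% O2, 4% CO2, 93% N2). Infected red cell suspension (1% parasitemia, 2% hematocrit) incubated with compounds 72 h, then frozen. Growth read by Malstat method: NBT/PES added, 2 h in dark, absorbance at 655 nm. IC50 from duplicate determinations.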

The subject of the next experiment is MRC5. As to the kind of experiment: Cytotoxicity against human MRC5 SV2 cells after 72 hrs. Format: cell-based. Conditions: MRC5, 72 h. In outline:
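MRC-5 SV2 human fetal lung fibroblasts grown in MEM with L-glutamine, NaHCO3 and 5% FCS at 37 °C, 5% CO2. 10^4 cells/well seeded onto prediluted compounds, 72 h at 37 °C. Viability by resazurin added for 24 h, fluorescence at ex 530/em 590 nm. IC50 from duplicate determinations.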

As for `O=C1[C@H]2Cc3c([nH]c4ncccc34)[C@@H](c3ccc4c(c3)OCO4)N2C(=O)CN1[C@@H]1CCN(Cc2ccccc2)C1`, the half-maximal inhibitory concentration (IC50) with Plasmodium falciparum is 0.97 µM; in the experiment with MRC5, 22 µM.
In the case of `Cc1cccc(N2CC(=O)N3[C@H](c4ccc5c(c4)OCO5)c4[nH]c5ccccc5c4C[C@@H]3C2=O)c1`, the IC50 in the experiment on Plasmodium falciparum and in the experiment on MRC5 was over 64 µM throughout.
Regarding `CN1CC(=O)N2[C@H](c3ccc4c(c3)OCO4)c3[nH]c4ccccc4c3C[C@@H]2C1=O` [TADALAFIL], the IC50 in the experiment on Plasmodium falciparum and in the experiment on MRC5 was over 64 µM throughout.
As for `O=C1[C@H]2Cc3c([nH]c4ccccc34)[C@@H](c3ccc4c(c3)OCO4)N2C(=O)CN1c1ccc(Cl)cc1`, the IC50 was 60 µM with Plasmodium falciparum and over 64 µM in the experiment on MRC5.
For `CN(CCCN1CC(=O)N2[C@H](c3ccc4c(c3)OCO4)c3[nH]c4ccccc4c3C[C@@H]2C1=O)Cc1ccccc1` the same measures were 8 µM and 8 µM.
`CCCCc1ccc(N2CC(=O)N3[C@H](c4ccc5c(c4)OCO5)c4[nH]c5ccccc5c4C[C@@H]3C2=O)cc1`: the IC50 in the experiment with Plasmodium falciparum and in the experiment with MRC5 was over 64 µM each time.
With `Cn1c2c(c3ccccc31)C[C@@H]1C(=O)N([C@@H]3CCN(Cc4ccccc4)C3)CC(=O)N1[C@@H]2c1ccc2c(c1)OCO2`, the half-maximal inhibitory concentration (IC50) with Plasmodium falciparum was 9 µM; with MRC5, over 64 µM.
Consider `O=C1[C@H]2Cc3c([nH]c4ccc(Br)cc34)[C@@H](c3ccc4c(c3)OCO4)N2C(=O)CN1[C@@H]1CCN(Cc2ccccc2)C1` (mixture of isomers), for which the concentration for half-maximal inhibition (IC50) with Plasmodium falciparum came to 7 µM; in the experiment on MRC5, 10 µM.
For `CN(CCN1CC(=O)N2[C@H](c3ccc4c(c3)OCO4)c3[nH]c4ccccc4c3C[C@@H]2C1=O)Cc1ccccc1` the same measures were 7 µM and over 64 µM.
Consider `O=C1[C@H]2Cc3c([nH]c4ccccc34)[C@@H](c3ccc4c(c3)OCO4)N2C(=O)CN1CCCn1ccnc1`, for which the IC50 in the experiment on Plasmodium falciparum was 9 µM; in the experiment with MRC5, over 64 µM.
For `O=C1[C@H]2Cc3c([nH]c4ccccc34)[C@@H](c3ccc4c(c3)OCO4)N2C(=O)CN1C1CCNCC1` the same measures were 32 µM and over 64 µM.
As for `O=C1[C@H]2Cc3c([nH]c4ccccc34)[C@@H](c3ccc4c(c3)OCO4)N2C(=O)CN1c1ccc(CN2CCOCC2)cc1`, the results for the IC50 in the experiment on Plasmodium falciparum and with MRC5 were 19 µM and over 64 µM, respectively.
In the case of `O=C1[C@H]2Cc3c([nH]c4ccc(F)cc34)[C@@H](c3ccc4c(c3)OCO4)N2C(=O)CN1[C@@H]1CCN(Cc2ccccc2)C1` (mixture of isomers), the IC50 in the experiment with Plasmodium falciparum was 1.7 µM; with MRC5 it was 17.8 µM.
Take `O=C1[C@H]2Cc3c([nH]c4ccccc34)[C@H](c3ccc4c(c3)OCO4)N2C(=O)CN1[C@@H]1CCN(Cc2ccccc2)C1`: the IC50 in the experiment with Plasmodium falciparum was 50 µM; with MRC5 it was over 64 µM.
For `CC(C)(C)OC(=O)N1CCN(c2ccc(N3CC(=O)N4[C@H](c5ccc6c(c5)OCO6)c5[nH]c6ccccc6c5C[C@@H]4C3=O)cc2)CC1` the same measures were over 64 µM and over 64 µM.
Taken in the same sequence, the figures for `O=C1[C@H]2Cc3c([nH]c4ccccc34)[C@@H](c3ccc4c(c3)OCO4)N2C(=O)CN1c1ccc(N2CCNCC2)cc1` were 7 µM and 8 µM.
For `O=C1N[C@@H](Cc2c[nH]c3ccccc23)C(=O)N2[C@H](c3ccc4c(c3)OCO4)c3[nH]c4ccccc4c3C[C@H]12` the same measures were 25 µM and 35 µM.
Turning to `O=C1[C@H]2Cc3c([nH]c4ccccc34)[C@@H](c3ccc4c(c3)OCO4)N2C(=O)CN1c1ccsc1`, the IC50 in the experiment with Plasmodium falciparum and in the experiment on MRC5 was over 64 µM each time.
Regarding `O=C1[C@H]2Cc3c([nH]c4ccccc34)[C@@H](c3ccc4c(c3)OCO4)N2C(=O)CN1c1ccc(C(F)(F)F)cc1`, the IC50 with Plasmodium falciparum and with MRC5 was over 64 µM each time.
On to `O=C1[C@H]2Cc3c([nH]c4ccccc34)[C@@H](c3ccc4c(c3)OCO4)N2C(=O)CN1CCc1ccc(O)cc1`, for which the half-inhibitory concentration (IC50) is 16 µM with Plasmodium falciparum and over 64 µM with MRC5.
Taken in the same sequence, the figures for `Cn1ccnc1CN1CCC(N2CC(=O)N3[C@H](c4ccc5c(c4)OCO5)c4[nH]c5ccccc5c4C[C@@H]3C2=O)CC1` were 4 µM and 62 µM.
In the case of `O=C1N[C@@H](COCc2ccccc2)C(=O)N2[C@H](c3ccc4c(c3)OCO4)c3[nH]c4ccccc4c3C[C@H]12`, the IC50 in the experiment with Plasmodium falciparum and in the experiment with MRC5 was over 64 µM throughout.
As to `O=C1[C@H]2Cc3c([nH]c4ccccc34)[C@@H](c3ccc4c(c3)OCO4)N2C(=O)CN1[C@H]1CCN(Cc2ccccc2)C1`, the IC50 with Plasmodium falciparum was 10 µM; in the experiment on MRC5 it was over 64 µM.
Taken in the same sequence, the figures for `CC(C)(C)OC(=O)N1CCN(Cc2cccc(N3CC(=O)N4[C@H](c5ccc6c(c5)OCO6)c5[nH]c6ccccc6c5C[C@@H]4C3=O)c2)CC1` were 23 µM and over 64 µM.
Consider `O=C1[C@H]2Cc3c([nH]c4ccccc34)[C@@H](c3ccc4c(c3)OCO4)N2C(=O)CN1c1cccnc1`, for which the figures for the IC50 in the experiment with Plasmodium falciparum and in the experiment with MRC5 were 22 µM and over 64 µM, respectively.
Taken in the same sequence, the figures for `O=C1[C@H]2Cc3c([nH]c4cc(F)ccc34)[C@@H](c3ccc4c(c3)OCO4)N2C(=O)CN1[C@@H]1CCN(Cc2ccccc2)C1` (mixture of isomers) were 1.26 µM and 16 µM.
Regarding `COc1ccc(N2CC(=O)N3[C@H](c4ccc5c(c4)OCO5)c4[nH]c5ccccc5c4C[C@@H]3C2=O)cc1`, the half-maximal inhibitory concentration (IC50) with Plasmodium falciparum and with MRC5 was over 64 µM in each case.
For the compound `O=C1[C@H]2Cc3c([nH]c4ccccc34)[C@@H](c3ccc4c(c3)OCO4)N2C(=O)CN1c1cccc(Cl)c1`, the IC50 in the experiment on Plasmodium falciparum and in the experiment with MRC5 was over 64 µM in each case.
Consider `O=C1[C@H]2Cc3c([nH]c4ccccc34)[C@@H](c3ccc4c(c3)OCO4)N2C(=O)CN1Cc1ccc(N2CCOCC2)cc1`, for which the values for the IC50 in the experiment on Plasmodium falciparum and in the experiment on MRC5 were 9 µM and over 64 µM, respectively.
For `O=C1[C@H]2Cc3c([nH]c4ccccc34)[C@@H](c3ccc4c(c3)OCO4)N2C(=O)CN1c1cncnc1` the same measures were 56 µM and over 64 µM.
With `CCCCN1CC(=O)N2[C@H](c3ccc4c(c3)OCO4)c3[nH]c4ccccc4c3C[C@@H]2C1=O`, the IC50 in the experiment with Plasmodium falciparum and in the experiment with MRC5 was over 64 µM throughout.
For `O=C1[C@H]2Cc3c([nH]c4ccccc34)[C@@H](c3ccc4c(c3)OCO4)N2C(=O)CN1c1cccs1`, the IC50 in the experiment on Plasmodium falciparum and in the experiment on MRC5 was over 64 µM in each case.
Take `CC(C)(C)OC(=O)CC[C@@H]1NC(=O)[C@H]2Cc3c([nH]c4ccccc34)[C@@H](c3ccc4c(c3)OCO4)N2C1=O`: the IC50 in the experiment with Plasmodium falciparum was 60 µM; in the experiment on MRC5, over 64 µM.
Taken in the same sequence, the figures for `O=C1[C@H]2Cc3c([nH]c4ccccc34)[C@@H](c3ccc4c(c3)OCO4)N2C(=O)CN1CCN1CCOCC1` were 22 µM and over 64 µM.
`NCCCC[C@H]1NC(=O)[C@H]2Cc3c([nH]c4ccccc34)[C@@H](c3ccc4c(c3)OCO4)N2C1=O`: the 50% inhibitory concentration (IC50) is 4 µM in the experiment with Plasmodium falciparum and over 64 µM in the experiment with MRC5.

A word on the IC50: it is the concentration at which inhibition is half-maximal.
